Test results published in article PMC12166256 (Clinical Pharmacology and Therapeutics, 2025).
pIC50: −log10 of the molar value.

Tests used:
sTNFα = sTNFα (Homo sapiens, UniProt P01375); test: sTNFα target occupancy, ex vivo zymosan stimulation of blood, ELISA; type: in vivo
In short: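 Blood came from the 400 and 600 mg single-dose cohorts (pre-dose and 3 h post-dose) and all multiple-dose cohorts (pre-dose Day 1; pre-dose and 3 h Day 14). It was stimulated ex vivo with zymosan. ELISA measured total and compound-occupied TNFα to derive percent occupancy and percent change from baseline, summarised descriptively by group and time point.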

TNF = settings: read-out: 50% inhibitory concentration [IC50], TNF inhibition; in vitro; cited from earlier work
P-glycoprotein (P-gp) = settings: in vitro studies; cited from earlier work

Sequence of sTNFα (P01375 77-233 limits assumed): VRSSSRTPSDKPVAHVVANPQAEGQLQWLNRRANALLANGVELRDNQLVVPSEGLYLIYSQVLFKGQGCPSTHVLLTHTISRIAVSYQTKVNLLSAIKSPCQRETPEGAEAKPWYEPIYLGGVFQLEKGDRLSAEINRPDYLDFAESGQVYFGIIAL

CN1C(=O)c2cccc(OC(F)F)c2[C@H]2C[C@@H]1c1nc3ccc(-c4cnc(C5(N)CCC5)nc4)cc3n12 [Balinatunfib]
sTNFα occupancy, mean (sTNFα; MAD 100 mg BID, D14 0 h): 103.1% | sTNFα occupancy, median (sTNFα; MAD 100 mg BID, D14 0 h): 104.0% | sTNFα occupancy, mean (sTNFα; MAD 100 mg BID, D14 3 h): 104.9% | sTNFα occupancy, median (sTNFα; MAD 100 mg BID, D14 3 h): 105.3% | sTNFα occupancy, mean (sTNFα; MAD 100 mg QD, D14 0 h): 95.0% | sTNFα occupancy, median (sTNFα; MAD 100 mg QD, D14 0 h): 96.8% | sTNFα occupancy, mean (sTNFα; MAD 100 mg QD, D14 3 h): 97.2% | sTNFα occupancy, median (sTNFα; MAD 100 mg QD, D14 3 h): 98.4% | sTNFα occupancy, mean (sTNFα; MAD 200 mg BID, D14 0 h): 101.1% | sTNFα occupancy, median (sTNFα; MAD 200 mg BID, D14 0 h): 101.8% | sTNFα occupancy, mean (sTNFα; MAD 200 mg BID, D14 3 h): 105.2% | sTNFα occupancy, median (sTNFα; MAD 200 mg BID, D14 3 h): 106.6% | sTNFα occupancy, mean (sTNFα; MAD 300 mg BID, D14 0 h): 101.3% | sTNFα occupancy, median (sTNFα; MAD 300 mg BID, D14 0 h): 101.8% | sTNFα occupancy, mean (sTNFα; MAD 300 mg BID, D14 3 h): 99.8% | sTNFα occupancy, median (sTNFα; MAD 300 mg BID, D14 3 h): 102.8% | sTNFα target occupancy (sTNFα; SAD 400 mg and 600 mg cohorts, 3 hours after dosing): ~ 100% | sTNFα occupancy, mean (sTNFα; SAD 400 mg, D1 3 h): 102.2% | sTNFα occupancy, median (sTNFα; SAD 400 mg, D1 3 h): 105.3% | sTNFα occupancy, mean (sTNFα; SAD 600 mg, D1 3 h): 109.3% | sTNFα occupancy, median (sTNFα; SAD 600 mg, D1 3 h): 109.2% | pIC50 (TNF): 7.46 | active transport by P-glycoprotein (P-gp) (P-glycoprotein (P-gp)): substrate
